≈ marks a conversion by molar mass, not a printed value.
Columns and labels:
[1] = test system: Hepatitis B virus; test: Antiviral activity against HBV infected in human HepG2.2.15 cells assessed as inhibition of viral DNA level incubated for 3 days followed by medium replacement measured after 3 days by RT-PCR method; assay type: functional, organism-based; details: HepG2.2.15, 72 h
In short: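 HepG2.2.15 cells seeded at 4 × 10^4 cells/well, compound exposure 3 days, then fresh medium and a further 3-day incubation. Supernatants collected and stored at −80 °C. HBV DNA extracted from supernatant and quantified by qPCR. IC50 reported as the mean of three experiments.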

[2] = AUC (0 to last) in Balb/c mouse at 1 mg/kg, iv administered as bolus by LC-MS/MS analysis; assay type: ADME, organism-based; design: dose 1 mg/kg, time 0 - last, route intravenous; details: in vivo
In short: (§1)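 Single-dose PK in female Balb/c mice, n = 3 per compound; dosing vehicle 0.5% HEC, formulated at 1.00 mg/mL.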

[3] = molecular target: Cytochrome P450 2C19 (Homo sapiens, UniProt P33261); test: Inhibition of CYP2C19 in human liver microsomes using S-mephenytoin as substrate preincubated for 10 mins followed by substrate addition measured after 10 mins in presence of NADPH by LC-MS/MS analysis; assay type: ADME
[4] = Clearance in Balb/c mouse at 1 mg/kg, iv administered as bolus by LC-MS/MS analysis; assay type: ADME, organism-based; details: in vivo; in short: as §1
[5] = test system: Hepatitis B virus; test: Antiviral activity against HBV1.3 mer infected in hydrodynamic injection BALB/c mouse model assessed as log reduction in viral DNA in plasma at 50 mg/kg, po bid measured on day 5 by real-time PCR method relative to control
[6] = molecular target: Cytochrome P450 2D6 (Homo sapiens, UniProt P10635); test: Inhibition of CYP2D6 in human liver microsomes using dextromethorphan as substrate preincubated for 10 mins followed by substrate addition measured after 10 mins in presence of NADPH by LC-MS/MS analysis; assay type: ADME; details: read-out: INH
[7] = molecular target: Cytochrome P450 3A4 (Homo sapiens, UniProt P08684); test: Inhibition of CYP3A4 in human liver microsomes using midazolam as substrate preincubated for 10 mins followed by substrate addition measured after 10 mins in presence of NADPH by LC-MS/MS analysis; assay type: ADME; details: read-out: INH
[8] = Oral bioavailability in Balb/c mouse at 10 mg/kg administered via gavage by LC-MS/MS analysis; assay type: ADME, organism-based; details: in vivo; in short: as §1
[9] = test system: Hepatitis B virus; test: Antiviral activity against HBV1.3 mer infected in hydrodynamic injection BALB/c mouse model assessed as log reduction in viral DNA in liver at 50 mg/kg, po bid measured on day 7 by real-time PCR method relative to control; assay type: functional
In short: (§2)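 HBV DNA mouse model established by hydrodynamic injection. Mice, n = 6 per group, dosed orally twice daily with compound or vehicle (0.5% HEC). HBV DNA in plasma and liver measured by qPCR; log reduction taken versus the vehicle group. Error shown as standard error; significance by Student's t test.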

[10] = molecular target: T1, Cytochrome P450 1A2 (Homo sapiens, UniProt P05177); test: Inhibition of CYP1A2 in human liver microsomes using phenacetin as substrate preincubated for 10 mins followed by substrate addition measured after 10 mins in presence of NADPH by LC-MS/MS analysis; assay type: ADME
T1 sequence (P05177 whole entry): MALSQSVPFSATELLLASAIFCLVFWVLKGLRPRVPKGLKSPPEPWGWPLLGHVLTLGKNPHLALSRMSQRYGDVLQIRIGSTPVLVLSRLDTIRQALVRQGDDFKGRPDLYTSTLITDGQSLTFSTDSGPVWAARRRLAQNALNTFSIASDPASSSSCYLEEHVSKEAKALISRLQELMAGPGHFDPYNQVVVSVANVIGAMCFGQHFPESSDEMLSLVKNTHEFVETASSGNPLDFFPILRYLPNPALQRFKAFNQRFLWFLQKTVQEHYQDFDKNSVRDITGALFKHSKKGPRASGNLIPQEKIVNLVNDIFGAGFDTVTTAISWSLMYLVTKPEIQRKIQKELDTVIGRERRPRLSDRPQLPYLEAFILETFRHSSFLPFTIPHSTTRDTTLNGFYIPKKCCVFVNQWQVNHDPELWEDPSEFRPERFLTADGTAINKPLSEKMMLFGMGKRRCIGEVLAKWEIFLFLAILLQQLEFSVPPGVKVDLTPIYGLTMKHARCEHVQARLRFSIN

[11] = test system: Hepatitis B virus; test: Antiviral activity against HBV1.3 mer infected in hydrodynamic injection BALB/c mouse model assessed as log reduction in viral DNA in plasma at 50 mg/kg, po bid measured on day 3 by real-time PCR method relative to control; assay type: functional; in short: as §2
[12] = Cmax in Balb/c mouse at 10 mg/kg, po administered via gavage by LC-MS/MS analysis; assay type: ADME, organism-based; design: dose 10 mg/kg, route oral; details: in vivo; in short: as §1
[13] = Ratio of AUC (0 to 4 hrs) in Balb/c mouse liver to plasma administered orally by LC-MS/MS analysis; assay type: ADME; details: liver and plasma, po, read-out: Ratio AUC
[14] = molecular target: Cytochrome P450 2C9 (Homo sapiens, UniProt P11712); test: Inhibition of CYP2C9 in human liver microsomes using diclofenac as substrate preincubated for 10 mins followed by substrate addition measured after 10 mins in presence of NADPH by LC-MS/MS analysis; assay type: ADME
[15] = Volume of distribution at steady state in Balb/c mouse at 1 mg/kg, iv administered as bolus by LC-MS/MS analysis; assay type: ADME, organism-based; details: in vivo, read-out: Vdss; in short: as §1
[16] = Kinetic solubility of the compound; assay type: physicochemical; details: read-out: Kinetic_solubility
[17] = Half life in Balb/c mouse at 1 mg/kg, iv administered as bolus by LC-MS/MS analysis; assay type: ADME, organism-based; details: in vivo; in short: as §1
[18] = AUC (0 to last) in Balb/c mouse at 10 mg/kg, po administered via gavage by LC-MS/MS analysis; assay type: ADME, organism-based; design: dose 10 mg/kg, time 0 - last, route oral; details: in vivo; in short: as §1
[19] = molecular target: Core antigen (Hepatitis B virus, UniProt Q03732); test: Inhibition of HBV C150-Bodipy FL N-(2-aminoethyl) maleimide labeled capsid assessed as reduction in NaCl-induced capsid assembly preincubated for 15 mins followed by NaCl addition measured after 1 hr by fluorescence quenching assay
[20] = Lipophilicity, log D of the compound; assay type: physicochemical; details: octanol/water

Sequence of Cytochrome P450 2C9 (P11712 whole entry): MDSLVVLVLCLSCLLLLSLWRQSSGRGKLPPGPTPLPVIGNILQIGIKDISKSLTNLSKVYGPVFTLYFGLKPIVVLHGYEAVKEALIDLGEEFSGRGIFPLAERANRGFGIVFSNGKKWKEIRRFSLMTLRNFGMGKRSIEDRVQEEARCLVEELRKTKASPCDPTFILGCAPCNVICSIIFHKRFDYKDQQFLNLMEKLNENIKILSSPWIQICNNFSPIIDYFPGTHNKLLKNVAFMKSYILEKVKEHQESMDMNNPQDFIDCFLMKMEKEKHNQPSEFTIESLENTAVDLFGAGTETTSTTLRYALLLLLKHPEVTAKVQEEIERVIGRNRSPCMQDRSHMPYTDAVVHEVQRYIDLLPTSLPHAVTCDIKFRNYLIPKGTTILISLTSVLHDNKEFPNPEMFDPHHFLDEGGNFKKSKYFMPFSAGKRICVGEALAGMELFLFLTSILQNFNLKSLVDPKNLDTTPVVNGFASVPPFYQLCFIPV
Sequence of Core antigen (Q03732 whole entry): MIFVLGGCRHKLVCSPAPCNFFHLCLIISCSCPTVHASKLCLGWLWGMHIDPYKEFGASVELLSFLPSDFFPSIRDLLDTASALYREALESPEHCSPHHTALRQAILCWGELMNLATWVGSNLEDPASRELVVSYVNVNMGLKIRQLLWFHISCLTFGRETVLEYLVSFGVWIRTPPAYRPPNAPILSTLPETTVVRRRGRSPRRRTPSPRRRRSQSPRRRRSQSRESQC
Sequence of Cytochrome P450 3A4 (P08684 whole entry): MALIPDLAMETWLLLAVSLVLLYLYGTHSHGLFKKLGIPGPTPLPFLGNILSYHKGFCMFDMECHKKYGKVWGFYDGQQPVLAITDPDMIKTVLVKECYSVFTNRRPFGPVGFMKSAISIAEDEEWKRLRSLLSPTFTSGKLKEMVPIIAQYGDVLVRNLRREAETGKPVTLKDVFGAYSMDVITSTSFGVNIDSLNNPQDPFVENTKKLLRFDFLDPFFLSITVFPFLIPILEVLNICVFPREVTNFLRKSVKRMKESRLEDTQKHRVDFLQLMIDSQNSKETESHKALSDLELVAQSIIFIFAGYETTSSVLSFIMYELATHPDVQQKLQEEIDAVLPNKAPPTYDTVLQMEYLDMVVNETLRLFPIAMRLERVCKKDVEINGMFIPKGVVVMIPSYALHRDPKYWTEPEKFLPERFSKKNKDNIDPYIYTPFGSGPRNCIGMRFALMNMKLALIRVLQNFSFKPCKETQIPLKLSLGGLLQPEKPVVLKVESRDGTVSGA
Sequence of Cytochrome P450 2D6 (P10635 whole entry): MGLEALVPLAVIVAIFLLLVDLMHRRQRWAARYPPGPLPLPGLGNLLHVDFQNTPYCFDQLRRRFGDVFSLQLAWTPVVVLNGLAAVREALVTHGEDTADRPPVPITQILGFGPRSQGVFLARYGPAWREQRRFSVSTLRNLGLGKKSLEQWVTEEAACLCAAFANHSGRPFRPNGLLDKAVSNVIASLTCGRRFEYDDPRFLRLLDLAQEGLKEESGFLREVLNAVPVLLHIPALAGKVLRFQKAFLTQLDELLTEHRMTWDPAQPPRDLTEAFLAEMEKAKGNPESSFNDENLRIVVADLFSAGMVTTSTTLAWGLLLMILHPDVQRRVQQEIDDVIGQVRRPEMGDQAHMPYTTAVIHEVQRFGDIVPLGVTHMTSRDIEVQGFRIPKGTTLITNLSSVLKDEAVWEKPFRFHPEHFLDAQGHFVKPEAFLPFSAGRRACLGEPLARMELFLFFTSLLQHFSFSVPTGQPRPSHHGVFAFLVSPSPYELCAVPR
Sequence of Cytochrome P450 2C19 (P33261 whole entry): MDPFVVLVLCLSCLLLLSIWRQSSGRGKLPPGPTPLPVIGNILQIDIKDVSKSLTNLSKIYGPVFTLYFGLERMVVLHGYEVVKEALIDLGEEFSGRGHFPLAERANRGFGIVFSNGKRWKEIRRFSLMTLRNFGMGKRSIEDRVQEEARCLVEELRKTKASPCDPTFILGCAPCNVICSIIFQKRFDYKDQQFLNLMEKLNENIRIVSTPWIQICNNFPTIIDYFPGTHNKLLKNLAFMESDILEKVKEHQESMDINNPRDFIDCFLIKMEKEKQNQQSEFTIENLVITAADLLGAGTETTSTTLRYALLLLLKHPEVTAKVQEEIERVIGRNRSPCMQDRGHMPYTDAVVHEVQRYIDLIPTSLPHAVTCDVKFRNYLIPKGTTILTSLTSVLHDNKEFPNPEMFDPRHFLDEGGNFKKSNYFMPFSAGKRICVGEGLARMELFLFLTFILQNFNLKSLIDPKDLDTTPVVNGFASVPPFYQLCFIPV

Row | SMILES | IC50 [1] [µM] | also measured
1 | CCOC(=O)C1=C2C[C@@H](NS(C)(=O)=O)CN2C(c2nccs2)=N[C@H]1c1ccc(F)cc1Cl | 70 | 
2 | COC(=O)C1=C2C[C@@H](NC(=O)OC(C)(C)C)CN2C(c2nccs2)=N[C@H]1c1ccc(F)cc1Cl | 50 | 
3 | COC(=O)C1=C2C[C@H](NC(=O)OC(C)(C)C)CN2C(c2nccs2)=N[C@H]1c1ccc(F)cc1Cl | 30 | 
4 | COC(=O)C1=C(C)NC(c2ncc(F)cc2F)=N[C@H]1c1ccc(F)cc1Cl | 0.075 | 
5 | CCOC(=O)C1=C2CCCN2C(C2CC2)=NC1c1ccc(F)cc1Cl (configuration not stated) | > 10 | 
6 | CCOC(=O)C1=C2CCCCN2C(c2nccs2)=NC1c1ccc(F)cc1Cl (configuration not stated) | 1.4 | 
7 | CCOC(=O)C1=C2CN(C(C)=O)CCN2C(c2nccs2)=NC1c1ccc(F)cc1Br (configuration not stated) | 0.77 | 
8 | CCOC(=O)C1=C2CCCN2C(c2nccs2)=NC1c1ncc(F)cc1F (configuration not stated) | > 10 | 
9 | CCOC(=O)C1=C2CCCN2C(c2nccs2)=NC1c1ccc(F)cc1Br (configuration not stated) | 0.21 | 
10 | CCOC(=O)C1=C2CCCN2C(N2CCOCC2)=NC1c1ccc(F)cc1Cl (configuration not stated) | > 10 | 
11 | CCOC(=O)C1=C2CCCN2C(c2ccc(F)cn2)=NC1c1ccc(F)cc1Cl (configuration not stated) | 8.3 | 
12 | COCOC(=O)C1=C2CCCN2C(c2nccs2)=NC1c1ccc(F)cc1Cl (configuration not stated) | 2.1 | 
13 | COC(=O)C1=C2C[C@@H](NS(C)(=O)=O)CN2C(c2nccs2)=N[C@H]1c1ccc(F)cc1Cl | 0.06 | 
14 | CCOC(=O)C1=C2CCCN2C(c2nccs2)=NC1c1ccncc1Cl (configuration not stated) | > 10 | 
15 | CCOC(=O)C1=C2CCCN2C(c2nccs2)=NC1c1cc(F)ccc1Cl (configuration not stated) | > 10 | 
16 | COCCOC(=O)C1=C2CCCN2C(c2nccs2)=NC1c1ccc(F)cc1Cl (configuration not stated) | > 10 | 
17 | COC(=O)C1=C2C[C@H](NS(C)(=O)=O)CN2C(c2nccs2)=N[C@H]1c1ccc(F)cc1Cl | 0.01 | AUC(0-t) [2]: 1.7 µM·h; INH [3]: 39 µM; clearance [4]: 21 mL/min/kg; FC [5]: 2.57; IC50 [6]: > 50 µM; IC50 [7]: 11 µM; bioavailability [8]: 54%; FC [9]: 0.68; INH [10]: > 50 µM; FC [11]: 2.05; Cmax [12]: 4.7 µM; Kp [13]: 10; INH [14]: 28 µM; Vd [15]: 2 L/kg; solubility kinetic [16]: 22 µM (≈ 10.7 µg/mL); half-life [17]: 1.1 h; AUC(0-t) [18]: 9.1 µM·h; IC50 [19]: 0.8 µM; logD [20]: 2.8
18 | CCOC(=O)C1=C2C[C@H](NS(C)(=O)=O)CN2C(c2nccs2)=N[C@H]1c1ccc(F)cc1Cl | 10 | 
19 | CONC(=O)C1=C2CCCN2C(c2nccs2)=NC1c1ccc(F)cc1Cl (configuration not stated) | 5 | 
20 | CCOC(=O)C1=C2C[C@H](N(C)C)CN2C(c2nccs2)=N[C@H]1c1ccc(F)cc1Br | 500 | 
21 | CCOC(=O)C1=C2CN(S(C)(=O)=O)CCN2C(c2nccs2)=NC1c1ccc(F)cc1Br (configuration not stated) | 0.81 | 
22 | CCOC(=O)C1=C2CCCN2C(c2nccs2)=NC1c1ccc(F)cc1Cl (configuration not stated) | 0.3 | 
23 | CCOC(=O)C1=C2CCCN2C(c2ncc(F)cc2F)=NC1c1ccc(F)cc1Cl (configuration not stated) | 1.6 | 
24 | CCOC(=O)C1=C2CCCN2C(c2ncco2)=NC1c1ccc(F)cc1Cl (configuration not stated) | 6.3 | 

Row | SMILES | IC50 [1] [µM] | also measured
25 | CCOC(=O)C1=C2CCCN2C(c2nccs2)=NC1c1cc(Cl)sc1Cl (configuration not stated) | 1.7 | 
26 | CCOC(=O)C1=C2C[C@H](O)CN2C(c2nccs2)=NC1c1ccc(F)cc1Cl (some centres not stated) | 320 | 
27 | CCOC(=O)C1=C2CNC(=O)CN2C(c2nccs2)=NC1c1ccc(F)cc1Br (configuration not stated) | 3.5 | 
28 | CCOC(=O)C1=C2CCCN2C(c2nccs2)=NC1c1c(F)cccc1Cl (configuration not stated) | > 10 | 
29 | COC(=O)C1=C2C[C@H](NS(C)(=O)=O)CN2C(c2nccs2)=N[C@H]1c1ccc(F)c(F)c1F | 10 | 
30 | CN(C)CCOC(=O)C1=C2CCCN2C(c2nccs2)=NC1c1ccc(F)cc1Cl (configuration not stated) | > 10 | 
31 | CCOC(=O)C1=C2CCCN2C(c2nccn2C)=NC1c1ccc(F)cc1Cl (configuration not stated) | 2 | 
32 | CCOC(=O)C1=C2CCCN2C(c2nccs2)=NC1c1cnn(C)c1 (configuration not stated) | > 10 | 
33 | CCOC(=O)C1=C2CCCN2C(c2nccs2)=NC1c1cccc(F)c1Cl (configuration not stated) | 0.31 | 
34 | CCOC(=O)C1=C2CCCN2C(c2ccsn2)=NC1c1ccc(F)cc1Cl (configuration not stated) | 2.8 | 
35 | CCOC(=O)C1=C2CCCN2C(c2nccs2)=NC1c1ccc(F)cc1F (configuration not stated) | 0.51 | 
36 | CCOC(=O)C1=C2CCC(C)N2C(c2nccs2)=NC1c1ccc(F)cc1Cl (configuration not stated) | 8000 | 
37 | O=C(OCC(F)F)C1=C2CCCN2C(c2nccs2)=NC1c1ccc(F)cc1Cl (configuration not stated) | 2 | 
38 | CCOC(=O)C1=C2COCCN2C(c2nccs2)=NC1c1ccc(F)cc1Br (configuration not stated) | 2.5 | 
39 | CCOC(=O)C1=C2CCCN2C(c2ccccn2)=NC1c1ccc(F)cc1Cl (configuration not stated) | > 10 | 
40 | CCOC(=O)C1=C2CCCN2C(c2nccs2)=NC1c1ccc(F)cc1 (configuration not stated) | 1.2 | 
41 | CCOC(=O)C1=C2CCCN2C(c2ncc(F)cn2)=NC1c1ccc(F)cc1Cl (configuration not stated) | > 10 | 
42 | CCOC(=O)C1=C2CCN2C(c2nccs2)=NC1c1ccc(F)cc1Cl (configuration not stated) | 4.1 | 
43 | CCOC(=O)C1=C2CCCN2C(c2nccs2)=NC1c1nccs1 (configuration not stated) | > 10 | 
44 | CCOC(=O)C1=C2CCCN2C(c2nccs2)=NC1c1ccc(F)cc1C (configuration not stated) | 0.45 | 
45 | COC(=O)C1=C2CCCN2C(c2nccs2)=NC1c1ccc(F)cc1Cl (configuration not stated) | 0.32 | 
46 | CCOC(=O)C1=C2CCCN2C(c2nccs2)=NC1c1ccc(F)c(F)c1 (configuration not stated) | 0.43 | 
47 | CCOC(=O)C1=C2CCCN2C(c2cnn(C)c2)=NC1c1ccc(F)cc1Cl (configuration not stated) | > 10 | 
48 | CCOC(=O)C1=C2CNCCN2C(c2nccs2)=NC1c1ccc(F)cc1Br (configuration not stated) | 9.3 | 

Reference: ChEMBL document CHEMBL4130455, “Design, Synthesis, and Evaluation of Tetrahydropyrrolo[1,2-c]pyrimidines as Capsid Assembly Inhibitors for HBV Treatment” (ACS Med Chem Lett, 2017)
